Measured values as given in ChEMBL document CHEMBL2010764, “Novel alkynylphosphonate analogue of calcitriol with potent antiproliferative effects in cancer cells and lack of calcemic activity” (ACS Med Chem Lett, 2011).
The source made the active and inactive calls. The calls are words filed in the database; no cut-off is given here.

Columns and labels:
[1] = Cmax in mouse at 5 ug/kg; assay type: ADME, organism-based; parameters: dose 5 ug/kg; conditions: in vivo, 0.005 mg/kg
[2] = AUC in mouse at 5 ug/kg; assay type: ADME, organism-based; conditions: plasma, 0.005 mg/kg
Mus musculus [3] = test: Hypercalcemic activity in CF1 mouse assessed as increase in plasma calcium level at 5 to 20 ug/kg, ip qd for 5 days measured after 96 hrs; assay type: functional, organism-based
In short: (§1)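 Mice (n = 5/group) received daily intraperitoneal injections of agent or isopropanol vehicle at 5 or 20 μg/kg body weight for 5 days. Blood was taken before dosing (0 h) and at 24, 48, 72 and 96 h. Plasma calcium was read by Arsenazo III absorbance. Means ± SE; experiment repeated twice.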

Mus musculus [4] = test: Toxicity in CF1 mouse assessed as mortality at 5 to 20 ug/kg, ip qd for 5 days; assay type: organism-based; conditions: in vivo, 120 h
In short: (§2)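 Mice in three groups (n = 5/group) received daily intraperitoneal injections of test agent, calcitriol, or isopropanol vehicle at 5 or 20 μg/kg body weight for 5 days. Survival was followed through the examination period, with blood sampled before dosing and at 24, 48, 72 and 96 h for plasma calcium (Arsenazo III absorbance). Liver, duodenum, lungs and kidneys were inspected macroscopically.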

HN12 = test: Antiproliferative activity against human HN12 cells assessed as decrease in cell number at 1 nM after 72 hrs by hemocytometeric analysis; assay type: functional, cell-based
In short: (§3)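 Cells exposed to the test agent or isopropanol vehicle over 72 h, across 0.1–100 nM; proliferation expressed as percentage of vehicle. Experiments repeated at least three times per cell line; one-way ANOVA with Bonferroni post-test.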

[5] = Antiproliferative activity against human HN12 cells assessed as decrease in cell number after 72 hrs by WST assay; assay type: functional, cell-based; conditions: HN12, 72 h
T98G [6] = test: Antiproliferative activity against human T98G cells assessed as decrease in cell number after 72 hrs by WST assay; assay type: functional, cell-based; in short: as §3
T47D = test: Antiproliferative activity against human T47D cells assessed as decrease in cell number after 72 hrs by WST assay; assay type: functional, cell-based
[7] = Antiproliferative activity against mouse LM05e cells assessed as decrease in cell number after 72 hrs by WST assay; assay type: functional, cell-based
T98G [8] = test: Antiproliferative activity against human T98G cells harboring plasmid silencing VDR assessed as decrease in cell number at 10 nM after 72 hrs by WST assay; assay type: functional, cell-based
In short: (§4)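 T98G cells transfected with VDR-silencing shRNA plasmid or scrambled shRNA plasmid. 48 h after transfection, treated with 10 nM agent or vehicle, then counted 72 h after treatment. Triplicate wells, three independent experiments; mean ± SE. VDR knockdown was checked on lysates taken 48 h after transfection with 2 or 4 μg plasmid.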

T98G [9] = test: Antiproliferative activity against human T98G cells harboring scrambled shRNA assessed as decrease in cell number at 10 nM after 72 hrs by WST assay; assay type: functional, cell-based; in short: as §4
Mus musculus [10] = test: Hypercalcemic activity in CF1 mouse assessed as increase in plasma calcium level at 5 ug/kg, ip qd for 5 days measured after 96 hrs; assay type: functional, organism-based; in short: as §1
Mus musculus [11] = test: Toxicity in CF1 mouse assessed as mortality at 5 ug/kg, ip qd for 5 days; assay type: organism-based; conditions: in vivo, 0.005 mg/kg, 120 h; in short: as §2
Mus musculus [12] = test: Hypercalcemic activity in CF1 mouse assessed as increase in plasma calcium level at 20 ug/kg, ip qd for 5 days measured after 96 hrs; assay type: functional, organism-based; in short: as §1
Mus musculus [13] = test: Toxicity in CF1 mouse assessed as mortality at 20 ug/kg, ip qd for 5 days; assay type: organism-based; conditions: in vivo, 0.02 mg/kg, 120 h; in short: as §2
Mus musculus [14] = test: Toxicity in CF1 mouse assessed as morphological alterations in liver at 5 to 20 ug/kg, ip qd for 5 days measured after 15 days; assay type: organism-based; conditions: in vivo, 360 h
In short: (§5)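 Mice dosed intraperitoneally once daily for 5 days at 5 or 20 μg/kg in isopropanol vehicle. Liver, duodenum, lungs and kidneys were inspected visually for macroscopic morphological alterations after treatment.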

Mus musculus [15] = test: Toxicity in CF1 mouse assessed as morphological alterations in duodenum at 5 to 20 ug/kg, ip qd for 5 days measured after 15 days; assay type: organism-based; conditions: in vivo, 360 h; in short: as §5
Mus musculus [16] = test: Toxicity in CF1 mouse assessed as morphological alterations in lung at 5 to 20 ug/kg, ip qd for 5 days measured after 15 days; assay type: organism-based; conditions: in vivo, 360 h; in short: as §5
Mus musculus [17] = test: Toxicity in CF1 mouse assessed as morphological alterations in kidney at 5 to 20 ug/kg, ip qd for 5 days measured after 15 days; assay type: organism-based; conditions: in vivo, 360 h; in short: as §5
HCT-116 = test: Antiproliferative activity against human HCT116 cells assessed as decrease in cell survival at 0.1 to 100 nM after 72 hrs by WST1 assay; assay type: functional, cell-based; in short: as §3
LM3 = test: Antiproliferative activity against mouse LM3 cells assessed as decrease in cell survival at 0.1 to 100 nM after 72 hrs by WST1 assay; assay type: functional, cell-based; in short: as §3
SVEC vGPCR (Mouse) = test: Antiproliferative activity against mouse SVEC vGPCR cells assessed as decrease in cell number after 72 hrs by WST assay

SMILES: C=C1/C(=C\C=C2/CCC[C@]3(C)[C@@H]([C@H](C)CCCC(C)(C)O)CC[C@@H]23)C[C@@H](O)C[C@@H]1O [CALCITRIOL]
- Cmax [1]: > 10 ng/mL
- AUC [2]: > 40 ng·h/mL
- Activity (Mus musculus [3]): Active
- Activity (Mus musculus [4]): Toxic

SMILES: C=C1/C(=C\C=C2/CCC[C@]3(C)[C@@H]([C@H](C)CC#CP(=O)(OCC)OCC)CC[C@@H]23)C[C@@H](O)C[C@@H]1O
- Activity (HN12): Active
- IC50 [5]: 22.3 nM
- IC50 (T98G [6]): 36.1 nM
- IC50 (T47D): 4.78 nM
- IC50 [7]: 1.68 nM
- Activity (T98G [8]): Active
- Activity (T98G [9]): Active
- Activity (Mus musculus [10]): inactive
- Activity (Mus musculus [11]): Non-toxic
- Activity (Mus musculus [12]): inactive
- Activity (Mus musculus [13]): Non-toxic
- Activity (Mus musculus [14]): Non-toxic
- Activity (Mus musculus [15]): Non-toxic
- Activity (Mus musculus [16]): Non-toxic
- Activity (Mus musculus [17]): Non-toxic
- Activity (HCT-116): inactive
- Activity (LM3): inactive
- IC50 (SVEC vGPCR (Mouse)): 113 nM
